Results from different studies.
Organism: Klebsiella pneumoniae
Effect on: microbial growth

The MIC of CCN1CCN(C(=O)N[C@@H](C(=O)N[C@@H]2C(=O)N3[C@@H]2SC(C)(C)[C@@H]3C(=O)O)c2ccccc2)C(=O)C1=O is reported as 4 µg/mL (broth dilution; ATCC43816).
The MIC of O=C(O)c1cn(C2CC2)c2cc(N3CCNCC3)c(F)cc2c1=O is reported as over 512 µg/mL (broth dilution; ATCC700603).
The MIC of CC1(C)S[C@@H]2[C@H](NC(=O)[C@H](N)c3ccccc3)C(=O)N2[C@H]1C(=O)O is reported as 172 µM (broth dilution; ATCC43816).
For CC1(C)S[C@@H]2[C@H](NC(=O)[C@H](N)c3ccccc3)C(=O)N2[C@H]1C(=O)O, the MIC was 8 µg/mL (broth dilution; ATCC700603).
The MIC of C[C@@H](O)[C@H]1C(=O)N2C(C(=O)O)=C(SCCN=CN)C[C@H]12 is reported as 4 µg/mL (broth dilution; ATCC13883).
With C[C@H]1[C@H](NC(=O)/C(=N\OC(C)(C)C(=O)O)c2csc(N)n2)C(=O)N1S(=O)(=O)O the MIC was under 0.5 µg/mL (broth dilution; ATCC43816).
CCCCCCC#Cc1cncc(-c2nnc(SCc3cc([N+](=O)[O-])cc([N+](=O)[O-])c3)n2CCCN)c1 gave an MIC of over 64 µg/mL (broth dilution; DSM30104).
C[C@@H](O)[C@H]1C(=O)N2C(C(=O)O)=C(S[C@@H]3CN[C@H](C(=O)N(C)C)C3)[C@H](C)[C@H]12 gave an MIC of 2 µg/mL (broth dilution; ATCC700603).
For C[C@H]1[C@H](NC(=O)/C(=N\OC(C)(C)C(=O)O)c2csc(N)n2)C(=O)N1S(=O)(=O)O, the MIC was 0.0625 µg/mL (broth dilution; ATCC13883).
The MIC of CN(C)[C@@H]1C(O)=C(C(N)=O)C(=O)[C@@]2(O)C(O)=C3C(=O)c4c(O)cccc4[C@@](C)(O)[C@H]3C[C@@H]12 is reported as 0.13 µg/mL (broth dilution; ATCC10031; 12 h).
For O=C(N[C@H](CO)[C@H](O)c1ccc([N+](=O)[O-])cc1)C(Cl)Cl, the MIC was 4 µg/mL (broth dilution; ATCC43816).
For C[C@@H](O)[C@H]1C(=O)N2C(C(=O)O)=C(S[C@@H]3CN[C@H](C(=O)N(C)C)C3)[C@H](C)[C@H]12, the MIC was 0.125 µg/mL (broth dilution; ATCC13883).
[H]/N=C(\N/C(=N/[H])NCCCCCCNC(=N)NC(=N)Nc1ccc(Cl)cc1)Nc1ccc(Cl)cc1 gave an MIC of 1 µM (ATCC4352).
The MIC of CCCCCCC#Cc1cncc(-c2nnc(SCc3ccc([N+](=O)[O-])o3)n2CCCN)c1 is reported as over 64 µg/mL (broth dilution; DSM30104).
The MIC of CC1(C)S[C@@H]2[C@H](NC(=O)[C@H](N)c3ccccc3)C(=O)N2[C@H]1C(=O)O is reported as over 64 µg/mL (broth dilution; ATCC13883).
With CN(C)[C@@H]1C(O)=C(C(N)=O)C(=O)[C@@]2(O)C(O)=C3C(=O)c4c(O)cccc4[C@@](C)(O)[C@H]3C[C@@H]12 the MIC was 2 µg/mL (broth dilution; ATCC43816).
N[C@@H](Cc1c[nH]c2ccc(Cl)cc12)C(=O)O gave an MIC of over 200 µM (MGH78578; 18 h).
CC[C@H]1OC(=O)[C@H](C)[C@@H](O[C@H]2C[C@@](C)(OC)[C@@H](O)[C@H](C)O2)[C@H](C)[C@@H](O[C@@H]2O[C@H](C)C[C@H](N(C)C)[C@H]2O)[C@](C)(O)C[C@@H](C)C(=O)[C@H](C)[C@@H](O)[C@]1(C)O gave an MIC of 32 µg/mL (broth dilution; ATCC43816).
O=C(O)c1cn(C2CC2)c2cc(N3CCNCC3)c(F)cc2c1=O has an MIC of 0.1 µM (broth dilution; ATCC27736; 16 h).
With C[C@@H](O)[C@H]1C(=O)N2C(C(=O)O)=C(S[C@@H]3CN[C@H](C(=O)N(C)C)C3)[C@H](C)[C@H]12 the MIC was under 0.5 µg/mL (broth dilution; ATCC43816).
CCCCCCC#Cc1cncc(-c2nnc(SCc3ccc(Cl)cc3)n2CCCN)c1 has an MIC of 32 µg/mL (broth dilution; DSM30104).
